Data taken from ChEMBL document CHEMBL2069243, “Synthesis and SAR of pyridothiazole substituted pyrimidine derived HCV replication inhibitors” (Bioorg Med Chem Lett, 2012).

What was measured:
[1] = Cytotoxicity against human hepatoma cells assessed as decrease in GADPH RNA level after 3 days by Rt-PCR analysis; format: cell-based
[2] = Drug uptake in rat liver at 10 mg/kg, po at 6 hrs; format: ADME, organism-based; set-up: dose 10 mg/kg, route oral; details: read-out: Drug uptake
How it was run: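 Rats were dosed orally at 10 mpk in 0.4% methylcellulose, n=2. Animals were sacrificed at 6 h, and liver was harvested and processed to measure compound concentration (liver C6 h).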

[3] = AUC (0 to 6 hrs) in rat at 10 mg/kg, po; format: ADME, organism-based; set-up: time < 6 hr, dose 10 mg/kg, route oral; details: plasma
How it was run: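 Rats were dosed orally at 10 mpk in 0.4% methylcellulose, n=2 per compound. Plasma was sampled at 8 time points up to 6 h, and exposure was reported as AUC0-6 h.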

[4] = Cytotoxicity against human hepatoma cells after 3 days by MTS assay; format: cell-based
How it was run: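 MTS cell proliferation assay on replicon cells handled as in the replicon activity assay (seeded one day before, 0.5% DMSO, 10% FBS, serial dilutions), read 3 days after dosing. CC50 is the concentration giving 50% inhibition relative to vehicle-treated cells.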

[5] = tested on: Hepatitis C virus; test: Antiviral activity against Hepatitis C virus 1b con1 infected in human hepatoma cells assessed as decrease in replicon RNA level after 3 days by RT-PCR analysis; format: functional, organism-based, Hepacivirus hominis; details: genotype 1b Con1, 72 h
How it was run: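 Con1 genotype 1b replicon cells were seeded at 5000 cells/well one day before treatment. Compound in DMSO was added (final 0.5% DMSO, 10% FBS) as 10 serial twofold dilutions in triplicate. Cells were harvested 3 days after dosing. Replicon RNA was quantified by real-time RT-PCR (Taqman), normalized to GAPDH RNA, and EC50 was calculated.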

| Structure (SMILES) | concentration at 6 h [2] [ng/g] | AUC(0-t) at 6 h [3] [µM·h] | EC50 [5] [µM] | CC50 at 72 h [1] [µM] | CC50 at 72 h [4] [µM] |
| --- | --- | --- | --- | --- | --- |
| CCCc1nccc2sc(-c3c(C)nc(N[C@H](C)c4ccc(OC(F)(F)F)cc4)nc3N[C@@H]3C[C@H](CO)[C@@H](O)[C@H]3O)nc12 | 1260 | 0.8 | 0.02 | 13 | 13 |
| Cc1nc(N[C@H](C)c2ccc(OC(F)(F)F)cc2)nc(N[C@@H]2C[C@H](CO)[C@@H](O)[C@H]2O)c1-c1nc2c(C(C)C)nccc2s1 | 8500 | 3.2 | 0.026 | 11 | 10 |
| Cc1nc(N[C@H](C)c2ccc(OC(F)(F)F)cc2)nc(N[C@@H]2C[C@H](CO)[C@@H](O)[C@H]2O)c1-c1nc2c(CC(C)(C)C)nccc2s1 | 4400 | 3.2 | 0.026 | 10 | 13 |
| COC(=O)CCc1nccc2sc(-c3c(C)nc(N[C@H](C)c4ccc(OC(F)(F)F)cc4)nc3N[C@@H]3C[C@H](CO)[C@@H](O)[C@H]3O)nc12 |  |  | 0.059 | 23 | 14 |
| Cc1nc(N[C@H](C)c2ccc(OC(F)(F)F)cc2)nc(N[C@@H]2C[C@H](CO)[C@@H](O)[C@H]2O)c1-c1nc2c(N)nccc2s1 |  |  | 0.037 | 25 | > 25 |
| Cc1cc2sc(-c3c(C)nc(N[C@H](C)c4ccc(OC(F)(F)F)cc4)nc3N[C@@H]3C[C@H](CO)[C@@H](O)[C@H]3O)nc2c(C2CC2)n1 |  |  | 0.703 | 21 | 24 |
| CCc1cc2sc(-c3c(C)nc(N[C@H](C)c4ccc(OC(F)(F)F)cc4)nc3N[C@@H]3C[C@H](CO)[C@@H](O)[C@H]3O)nc2c(CC)n1 |  |  | 0.069 | 12 | 13 |
| Cc1nc(N(C)C)nc(N[C@@H]2C[C@H](CO)[C@@H](O)[C@H]2O)c1-c1nc2cnccc2s1 | 1400 | 7.5 | 0.557 | 25 | > 25 |
| Cc1nc(NCC(F)(F)F)nc(N[C@@H]2C[C@H](CO)[C@@H](O)[C@H]2O)c1-c1nc2cnccc2s1 |  |  | 0.016 | 25 | > 25 |
| Cc1nc(N)nc(N[C@@H]2C[C@H](CO)[C@@H](O)[C@H]2O)c1-c1nc2cnccc2s1 |  |  | 0.124 | 25 | 18 |
| Cc1nc(NCC2CC2)nc(N[C@@H]2C[C@H](CO)[C@@H](O)[C@H]2O)c1-c1nc2cnccc2s1 | 192 | 0.4 | 0.008 | 3 | 5 |
| CCOCCNc1nc(C)c(-c2nc3cnccc3s2)c(N[C@@H]2C[C@H](CO)[C@@H](O)[C@H]2O)n1 | 368 | 0.2 | 0.009 | 25 | 16 |
| Cc1nc(NCC2CCN(C)CC2)nc(N[C@@H]2C[C@H](CO)[C@@H](O)[C@H]2O)c1-c1nc2cnccc2s1 |  |  | 1.68 | 25 | > 25 |
| Cc1nc(NCc2ccccc2)nc(N[C@@H]2C[C@H](CO)[C@@H](O)[C@H]2O)c1-c1nc2cnccc2s1 |  |  | 0.003 | 25 | 14 |
| Cc1nc(NCc2c(F)cccc2F)nc(N[C@@H]2C[C@H](CO)[C@@H](O)[C@H]2O)c1-c1nc2cnccc2s1 |  |  | 0.001 | 4 | 10 |
| Cc1nc(NCc2ccc(OC(F)(F)F)cc2)nc(N[C@@H]2C[C@H](CO)[C@@H](O)[C@H]2O)c1-c1nc2cnccc2s1 |  |  | 0.003 | 25 | 25 |
| Cc1nc(N(C)Cc2ccccc2)nc(N[C@@H]2C[C@H](CO)[C@@H](O)[C@H]2O)c1-c1nc2cnccc2s1 | 100 | 0.2 | 0.301 | 25 | > 25 |
| Cc1nc(NC(C)(C)c2ccccc2)nc(N[C@@H]2C[C@H](CO)[C@@H](O)[C@H]2O)c1-c1nc2cnccc2s1 |  |  | 6.2 | 25 | > 25 |
| Cc1ccc(C2(Nc3nc(C)c(-c4nc5cnccc5s4)c(N[C@@H]4C[C@H](CO)[C@@H](O)[C@H]4O)n3)CC2)cc1 |  |  | 3.17 | 25 | > 25 |
| CCc1nccc2sc(-c3c(C)nc(N[C@H](C)c4ccc(OC(F)(F)F)cc4)nc3N[C@@H]3C[C@H](CO)[C@@H](O)[C@H]3O)nc12 | 6000 | 5.8 | 0.02 | 7 | 7 |

More lines, main results first:

| concentration at 6 h [2] [ng/g] | AUC(0-t) at 6 h [3] [µM·h] | EC50 [5] [µM] | Structure (SMILES) | CC50 at 72 h [1] [µM] | CC50 at 72 h [4] [µM] |
| --- | --- | --- | --- | --- | --- |
|  |  | 0.038 | Cc1cc2sc(-c3c(C)nc(N[C@H](C)c4ccc(OC(F)(F)F)cc4)nc3N[C@@H]3C[C@H](CO)[C@@H](O)[C@H]3O)nc2cn1 | 25 | > 25 |
|  | 0.3 | 0.052 | CNc1nc(C)c(-c2nc3cnccc3s2)c(N[C@@H]2C[C@H](CO)[C@@H](O)[C@H]2O)n1 | 14 | 20 |
| 276 | 1.4 | 0.125 | Cc1nc(NC2CC2)nc(N[C@@H]2C[C@H](CO)[C@@H](O)[C@H]2O)c1-c1nc2cnccc2s1 | 25 | 19 |
| 29 | 0.2 | 0.168 | Cc1nc(Nc2ccccc2)nc(N[C@@H]2C[C@H](CO)[C@@H](O)[C@H]2O)c1-c1nc2cnccc2s1 | 25 | > 25 |
| 100 | 0.1 | 0.012 | COc1cc(CCNc2nc(C)c(-c3nc4cnccc4s3)c(N[C@@H]3C[C@H](CO)[C@@H](O)[C@H]3O)n2)cc(OC)c1 | 25 | 19 |
| 104 | 0.2 | 0.007 | Cc1nc(N[C@H](C)c2ccccc2)nc(N[C@@H]2C[C@H](CO)[C@@H](O)[C@H]2O)c1-c1nc2cnccc2s1 | 25 | > 25 |
| 77 | 0.1 | 0.222 | Cc1nc(N[C@@H](C)c2ccccc2)nc(N[C@@H]2C[C@H](CO)[C@@H](O)[C@H]2O)c1-c1nc2cnccc2s1 | 25 | > 25 |
| 116 | 0.1 | 0.114 | Cc1ccc([C@@H](C)Nc2nc(C)c(-c3nc4cnccc4s3)c(N[C@@H]3C[C@H](CO)[C@@H](O)[C@H]3O)n2)cc1 | 25 | > 25 |
|  |  | 0.222 | Cc1nc(N[C@H](C)c2ccc(F)cc2)nc(N[C@@H]2C[C@H](CO)[C@@H](O)[C@H]2O)c1-c1nc2cnccc2s1 | 25 | 25 |
|  |  | 0.017 | Cc1nc(N[C@H](C)c2ccc(-c3cnn(C)c3)cc2)nc(N[C@@H]2C[C@H](CO)[C@@H](O)[C@H]2O)c1-c1nc2cnccc2s1 | 25 | 25 |
| 17 | 0.1 | 0.037 | COc1cc(OC)cc([C@@H](C)Nc2nc(C)c(-c3nc4cnccc4s3)c(N[C@@H]3C[C@H](CO)[C@@H](O)[C@H]3O)n2)c1 | 25 | 25 |
| 506 | 0.5 | 0.017 | Cc1nc(N[C@H](C)c2ccccc2OC(F)(F)F)nc(N[C@@H]2C[C@H](CO)[C@@H](O)[C@H]2O)c1-c1nc2cnccc2s1 | 24 | 23 |
